Data as given in ChEMBL document CHEMBL4007465, “1,4-Substituted Triazoles as Nonsteroidal Anti-Androgens for Prostate Cancer Treatment” (J Med Chem, 2017).
Calls of active or inactive are those of the source. No cut-off for these calls is given here.

What was measured:
[1] = molecular target: T1, Androgen receptor (Homo sapiens) (UniProt P10275); assay: Antagonist activity at androgen receptor in human LNCAP cells assessed as reduction in PSA mRNA expression at 10 uM after 24 hrs by RT-qPCR analysis relative to control; format: cell-based
T1 sequence (whole entry): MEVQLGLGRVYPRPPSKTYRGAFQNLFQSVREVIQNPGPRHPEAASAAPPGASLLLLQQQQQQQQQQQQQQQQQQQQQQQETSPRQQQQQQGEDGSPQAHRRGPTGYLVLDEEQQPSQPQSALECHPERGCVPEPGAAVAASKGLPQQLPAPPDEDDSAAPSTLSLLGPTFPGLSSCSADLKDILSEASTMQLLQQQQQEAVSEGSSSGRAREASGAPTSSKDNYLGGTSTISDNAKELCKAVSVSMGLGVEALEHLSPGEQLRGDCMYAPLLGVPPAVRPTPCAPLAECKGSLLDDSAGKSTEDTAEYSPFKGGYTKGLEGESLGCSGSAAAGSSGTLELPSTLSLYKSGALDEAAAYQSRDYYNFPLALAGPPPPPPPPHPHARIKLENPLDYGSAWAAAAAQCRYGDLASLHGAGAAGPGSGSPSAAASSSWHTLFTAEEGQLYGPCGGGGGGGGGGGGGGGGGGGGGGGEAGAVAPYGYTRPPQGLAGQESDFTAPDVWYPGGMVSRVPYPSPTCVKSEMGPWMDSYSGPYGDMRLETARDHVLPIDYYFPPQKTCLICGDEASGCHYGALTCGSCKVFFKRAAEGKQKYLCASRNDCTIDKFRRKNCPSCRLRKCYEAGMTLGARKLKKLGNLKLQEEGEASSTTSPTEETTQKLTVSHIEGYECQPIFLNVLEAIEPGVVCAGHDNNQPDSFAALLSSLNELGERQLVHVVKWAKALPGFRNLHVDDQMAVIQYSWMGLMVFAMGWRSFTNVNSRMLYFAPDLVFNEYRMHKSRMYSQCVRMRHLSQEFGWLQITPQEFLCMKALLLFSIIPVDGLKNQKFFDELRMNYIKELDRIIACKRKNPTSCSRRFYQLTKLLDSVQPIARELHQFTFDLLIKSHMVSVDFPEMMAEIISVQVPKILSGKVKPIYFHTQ
In short: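 LNCaP cells treated 24 h after seeding with 10 μM compound for 24 h at 37 °C. RNA extracted, cDNA made from equal RNA amounts, then SYBR Green RT-qPCR for PSA. Normalised to 18S rRNA, relative levels by comparative Ct method versus untreated cells. Run in triplicate.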

[2] = molecular target: T1, Androgen receptor (Homo sapiens)
[3] = Antagonist activity at androgen receptor V7 mutant in human CW22Rv1 cells assessed as cell growth inhibition after 72 hrs by SRB assay; format: cell-based
[4] = test system: Homo sapiens [UNDEFINED MUTATION]; assay: Antagonist activity at androgen receptor V7 mutant in human CW22Rv1 cells assessed as cell growth inhibition after 144 hrs by SRB assay; format: cell-based
In short: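 SRB assay on CW22Rv1 cells grown in RPMI 1640 with 10% FBS and 1% glutamine. Cells plated at 1700/well and exposed 24 h after seeding for 144 h to 0.02–20 μM. OD read at 490 nm. GI50 is the concentration giving 50% growth inhibition by the Monks formula relative to time-zero and untreated OD. Octuplicate wells, three independent experiments, mean ± SD.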

[5] = molecular target: T1, Androgen receptor (Homo sapiens); assay: Antagonist activity at androgen receptor in human LNCAP cells assessed as cell death after 144 hrs by SRB assay; format: cell-based
In short: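 LNCaP cells in RPMI with 10% FBS and 1% glutamine, 5000 cells/well, exposed 24 h after seeding for 144 h to 0.02–20 μM. Read by SRB, OD 490 nm. LC50 is the concentration killing 50% of cells, i.e. treated OD below time-zero OD, per the Monks formula. Octuplicate wells, three independent experiments, mean ± SD.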

[6] = test system: Homo sapiens [UNDEFINED MUTATION]; assay: Antagonist activity at androgen receptor V7 mutant in human CW22Rv1 cells assessed as cell death after 144 hrs by SRB assay; format: cell-based
In short: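 CW22Rv1 (RPMI 1640, 10% FBS, 1% glutamine) plated at 1700 cells/well; 24 h after seeding, drug exposure 0.02–20 μM for 144 h. Sulforhodamine B read at 490 nm. LC50 = concentration killing 50% of cells, i.e. OD treated below OD at time of drug addition (Monks formula). Octuplicate wells, three independent experiments, mean ± SD.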

[7] = Antitumor activity against human CW22Rv1 cells xenografted in nude CD1 mouse assessed as tumor volume inhibition at 50 mg/kg administered through oral gavage dosed qd for 5 days a week measured on day 7; format: functional
In short: (§1)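 Male CD-1 nude (nu/nu) mice, 8 weeks old, given 5 × 10^6 CW22Rv1 cells in saline s.c. in the right flank on day 0. Randomized, 5 per group. From day 1, before tumors were palpable, 50 mg/kg by oral gavage at 10 mL/kg in DMSO/Cremophor/PBS (10/5/85), qdx5/wx3w. Vehicle controls. Tumor volume by caliper as a × b²/2. TVI is the maximum value. Body weight loss monitored.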

Mus musculus [8] = assay: Toxicity in nude CD1 mouse xenografted with human CW22Rv1 cells assessed as body weight loss at 50 mg/kg administered through oral gavage dosed qd for 5 days a week for 3 weeks; format: organism-based; conditions: in vivo; in short: as §1
Mus musculus [9] = assay: Toxicity in nude CD1 mouse xenografted with human CW22Rv1 cells assessed as mortality at 50 mg/kg administered through oral gavage dosed qd for 5 days a week for 3 weeks; format: organism-based; conditions: in vivo
In short: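 Eight-week-old male CD-1 nude mice, 5 per group, given CW22Rv1 cells (5 × 10^6 in saline) sc in right flank on day 0. From day 1, oral gavage at 50 mg/kg (10 mL/kg) in DMSO/Cremophor/PBS (10/5/85), daily 5 days/week for 3 weeks. Vehicle controls. Toxicity scored as deaths per group, with body weight loss.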

Homo sapiens [10] = organism: Homo sapiens; assay: Potency index, ratio of (R)-bicalutamide IC50 to compound IC50 for antagonist activity at AR V7 mutant in human CW22Rv1 cells assessed as cell growth inhibition; format: cell-based
In short: (§2)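 CW22Rv1 growth-inhibition assay: cells exposed 24 h after seeding to 0.5–100 μM for 72 h, then counted with a Coulter counter. IC50 is the concentration causing 50% growth inhibition, taken from dose–response curves. Run in triplicate, three independent experiments, mean ± SD. Ratios divide the reference IC50 by the compound IC50.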

Homo sapiens [11] = organism: Homo sapiens; assay: Potency index, ratio of enzalutamide IC50 to compound IC50 for antagonist activity at AR V7 mutant in human CW22Rv1 cells assessed as cell growth inhibition; format: cell-based; in short: as §2

Compound N#Cc1ccc(-n2cc(COc3ccccc3)nn2)cc1C(F)(F)F has an inhibition [1] of over 65%.
N#Cc1ccc(OCc2cn(-c3ccc(C#N)c(C(F)(F)F)c3)nn2)cc1 showed an inhibition [1] of over 65%.
For N#Cc1ccc(OCc2cn(CC(=O)Nc3ccc(C#N)c(C(F)(F)F)c3)nn2)cc1, the inhibition [1] was 70% and the GI50 [2] was 6.42 µM.
With N#Cc1ccc(-n2cc(COc3cccc(C(F)(F)F)c3)nn2)cc1C(F)(F)F the inhibition [1] was “inactive”.
With N#Cc1ccc(-n2cc(COc3ccc(F)c(C(F)(F)F)c3)nn2)cc1C(F)(F)F the inhibition [1] was “inactive”.
For N#Cc1ccc(-n2cc(COc3ccc([N+](=O)[O-])cc3C(F)(F)F)nn2)cc1C(F)(F)F, the inhibition [1] was “inactive”.
In the case of O=[N+]([O-])c1ccc(OCc2cn(-c3cccc(C(F)(F)F)c3)nn2)c(C(F)(F)F)c1, the inhibition [1] is reported as “inactive”.
CC(O)c1c(COc2ccc(C#N)cc2)nnn1-c1ccc(C#N)c(C(F)(F)F)c1 (stereo not given) gave an inhibition [1] of over 65%.
In the case of N#Cc1ccc(-n2cc(-c3cccc(C(F)(F)F)c3F)nn2)cc1C(F)(F)F, the inhibition [1] is reported as “inactive”.
N#Cc1ccc(-n2cc(COc3ccc([N+](=O)[O-])cc3)nn2)cc1C(F)(F)F showed an inhibition [1] of over 65%.
Compound N#Cc1ccc(-n2cc(COc3ccc(F)cc3)nn2)cc1C(F)(F)F has an inhibition [1] of over 65% and a GI50 [2] of 19.2 µM.
N#Cc1ccc(-n2cc(CSc3ccc(F)cc3)nn2)cc1C(F)(F)F gave an inhibition [1] of over 65% and a GI50 [2] of 16.8 µM.
For C[C@](O)(CS(=O)(=O)c1ccc(F)cc1)C(=O)Nc1ccc(C#N)c(C(F)(F)F)c1 [(R)-BICALUTAMIDE], the IC50 [3] was 31.3 µM.
N#Cc1ccc(-n2cc(-c3cccc(F)c3F)nn2)cc1C(F)(F)F showed an inhibition [1] of 38%.
Compound N#Cc1ccccc1OCc1cn(-c2ccc(C#N)c(C(F)(F)F)c2)nn1 has an inhibition [1] of over 65%.
With N#Cc1ccc(-n2nnc(COc3ccc([N+](=O)[O-])cc3C(F)(F)F)c2I)cc1C(F)(F)F the inhibition [1] was “inactive”.
Compound N#Cc1ccc(-n2cc(COc3ccccc3[N+](=O)[O-])nn2)cc1C(F)(F)F has an inhibition [1] of over 65%.
For N#Cc1ccc(-n2cc(COc3ccc(C(F)(F)F)cc3)nn2)cc1C(F)(F)F, the inhibition [1] was “inactive”.
In the case of N#Cc1ccc(-n2cc(COc3cccc(C(F)(F)F)c3F)nn2)cc1C(F)(F)F, the inhibition [1] is reported as “inactive”.
For N#Cc1ccc(NC(=O)Cn2cc(COc3ccc(F)cc3)nn2)cc1C(F)(F)F, the inhibition [1] was “inactive”.
For N#Cc1ccc(OCc2cn(CC(=O)Nc3ccc(Cl)c(C(F)(F)F)c3)nn2)cc1, the GI50 [4] was 8.25 µM, the inhibition [1] was “inactive” and the GI50 [5] was 15.7 µM. For the same compound, the IC50 [3] was 8.14 µM, the LC50 [6] was 23.1 µM and the “%max” value [7] was 60%. The Activity (Mus musculus [8]) was 0%, the Activity (Mus musculus [9]) was “Non-Toxic” and the Ratio IC50 (Homo sapiens [10]) was 3.8. The Ratio IC50 (Homo sapiens [11]) was 4.4 and the GI50 [2] was 5.09 µM.
In the case of N#Cc1ccc(-n2cc(-c3cccc(Cl)c3F)nn2)cc1C(F)(F)F, the inhibition [1] is reported as “inactive”.
In the case of CNC(=O)c1ccc(N2C(=S)N(c3ccc(C#N)c(C(F)(F)F)c3)C(=O)C2(C)C)cc1F [ENZALUTAMIDE], the IC50 [3] is reported as 35.8 µM, the “%max” value [7] is reported as 43% and the Activity (Mus musculus [8]) is reported as 0%. For the same compound, the Activity (Mus musculus [9]) was “Non-Toxic”.
For N#Cc1ccc(NC(=O)Cn2cc(CSc3ccc(F)cc3)nn2)cc1C(F)(F)F, the inhibition [1] was “inactive”.
